According to ChEMBL document CHEMBL1122233, “Antihypertensive 9-substituted 1-oxa-4,9-diazaspiro[5.5]undecan-3-ones” (J Med Chem, 1983):

Tests used:
Rattus norvegicus [1] = test: Percentage fall in systolic blood pressure after 2 hours at 25 mg/kg given perorally; assay type: functional, organism-based; design: dose 25 mg/kg; conditions: Artery
Summary of the method: (§1)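 Male Okamoto-Aoki spontaneously hypertensive rats, trained, in groups of four matched for mean systolic pressure; five treated groups and one vehicle control run concurrently. Oral dosing in water (solution or suspension, 0.1 mL/10 g) on two consecutive mornings. On day 2, rats were restrained at 30.0 ± 1.0 °C and tail-cuff systolic pressure recorded at 1–4 h; percent fall versus control, 1-tail t test, p ≤ 0.05.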

Rattus norvegicus [2] = test: Percentage fall in systolic blood pressure after 1 hr at 25 mg/kg given perorally; assay type: functional, Artery; conditions: route oral; summary of the method: as §1
Rattus norvegicus [3] = test: Percentage fall in systolic blood pressure after 4 hours at 25 mg/kg given perorally; assay type: functional, Artery; conditions: route oral; summary of the method: as §1
Rattus norvegicus [4] = test: Percentage fall in systolic blood pressure after 3 hours at 25 mg/kg given perorally; assay type: functional, Artery; conditions: route oral; summary of the method: as §1
Rattus norvegicus [5] = test: Percentage fall in systolic blood pressure after 2 hr at 6.25 mg/kg given perorally; assay type: functional, Artery; conditions: route oral; summary of the method: as §1
Rattus norvegicus [6] = test: Percentage fall in systolic blood pressure after 1 hr at 6.25 mg/kg given perorally; assay type: functional, Artery; conditions: route oral
Summary of the method: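 Male Okamoto-Aoki SHR, four per group, with a concurrent vehicle control group. Oral dosing in water (0.1 mL/10 g) on two consecutive mornings. After the day-2 dose, rats were restrained in a 30 °C chamber. Tail-cuff systolic pressure was taken at 1-4 h from four traces per rat. Result is % decrease versus control mean, by 1-tailed t test, p ≤ 0.05.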

Rattus norvegicus [7] = test: Percentage fall in systolic blood pressure after 2 hr at 25 mg/kg given perorally; assay type: functional, Artery; conditions: route oral; summary of the method: as §1
Rattus norvegicus [8] = test: Percentage fall in systolic blood pressure after 4 hr at 6.25 mg/kg given perorally; assay type: functional, organism-based; design: dose 6.25 mg/kg; conditions: Artery; summary of the method: as §1
Rattus norvegicus [9] = test: (§2) Percentage fall in systolic blood pressure after 4 hr at 25 mg/kg given perorally; assay type: functional, Artery; conditions: route oral; summary of the method: as §1
Rattus norvegicus [10] = test: Percentage fall in systolic blood pressure after 3 hr at 6.25 mg/kg given perorally; assay type: functional, Artery; conditions: route oral; summary of the method: as §1
Rattus norvegicus [11] = test: Percentage fall in systolic blood pressure after 3 hr at 25 mg/kg given perorally; assay type: functional, Artery; conditions: route oral; summary of the method: as §1
Rattus norvegicus [12] = test: as §2; assay type: functional, organism-based; design: dose 25 mg/kg; conditions: Artery; summary of the method: as §1

| SMILES | Decrease in SBP (Rattus norvegicus [1]) | Decrease in SBP (Rattus norvegicus [2]) | Decrease in SBP (Rattus norvegicus [3]) | Decrease in SBP (Rattus norvegicus [4]) | Decrease in SBP (Rattus norvegicus [5]) | Decrease in SBP (Rattus norvegicus [6]) | Decrease in SBP (Rattus norvegicus [7]) | Decrease in SBP (Rattus norvegicus [8]) | Decrease in SBP (Rattus norvegicus [9]) | Decrease in SBP (Rattus norvegicus [10]) | Decrease in SBP (Rattus norvegicus [11]) | Decrease in SBP (Rattus norvegicus [12]) |
| --- | --- | --- | --- | --- | --- | --- | --- | --- | --- | --- | --- | --- |
| O=C1COC2(CCN(CCc3ccc(O)cc3)CC2)CN1 | Not significant | 13% | 21% | 11% | – | – | – | – | – | – | – | – |
| O=C1COC2(CCN(CC3COc4ccccc4O3)CC2)CN1 (stereo not drawn) | – | 53% | – | – | 36% | 38% | 49% | Not significant | 38% | 21% | 40% | – |
| CN1CC2(CCN(CC(O)C3COc4ccccc4O3)CC2)OCC1=O (stereo in doubt; 60) | – | – | – | – | – | – | – | – | – | – | – | Not significant |
